Test results published in ChEMBL document CHEMBL1141078, “Discovery of potent, nonsystemic apical sodium-codependent bile acid transporter inhibitors (Part 1)” (J Med Chem, 2005).

Legend:
[1] = molecular target: T1, Ileal sodium/bile acid cotransporter (Homo sapiens, UniProt Q12908); assay: In vitro inhibition of ASBT mediated uptake of [14C]taurocholate (5 uM) in Baby hamster cells expressing human IBAT; type: cell-based
T1 sequence (Q12908 whole entry): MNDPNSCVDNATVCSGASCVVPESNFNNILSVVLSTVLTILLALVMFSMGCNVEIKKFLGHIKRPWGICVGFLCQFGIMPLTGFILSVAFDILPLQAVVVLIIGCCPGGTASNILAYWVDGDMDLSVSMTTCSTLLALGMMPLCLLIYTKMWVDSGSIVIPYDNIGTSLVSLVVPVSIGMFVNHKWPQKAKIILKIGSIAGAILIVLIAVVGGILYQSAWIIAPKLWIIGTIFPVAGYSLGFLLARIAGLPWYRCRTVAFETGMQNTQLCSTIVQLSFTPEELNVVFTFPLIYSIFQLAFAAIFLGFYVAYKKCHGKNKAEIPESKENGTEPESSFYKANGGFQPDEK
Summary of the method: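 BHK cells stably transfected with human IBAT cDNA (H14) were seeded 24–72 h before assay at cell densities adjusted to that interval. Cells were washed, then incubated for 2 h at 37 °C in DMEM (4.5 g/L glucose, 0.2% fatty-acid-free BSA) with test compound and [14C]taurocholate. Wells were washed with cold PBS containing BSA and then with PBS alone. Cell-associated radioactivity was measured by scintillation counting, and IC50 values were derived.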

[2] = molecular target: T1, Ileal sodium/bile acid cotransporter; assay: Effect on serum total cholesterol in cholesterol-fed hamster; control is at 135; type: functional
[3] = molecular target: T1, Ileal sodium/bile acid cotransporter; assay: Effect on fecal bile acid in cholesterol-fed hamster; control is at 8.0; type: functional, Feces
[4] = molecular target: T1, Ileal sodium/bile acid cotransporter; assay: Effect on 24 hr fecal weight in cholesterol-fed hamster; control is at 2.1; type: functional, Feces
[5] = molecular target: T1, Ileal sodium/bile acid cotransporter; assay: Effect on 24 hr fecal weight in cholesterol-fed hamster; control is at 2.3; type: functional, Feces
[6] = molecular target: T1, Ileal sodium/bile acid cotransporter; assay: Effect on serum total cholesterol in cholesterol-fed hamster; control is at 143; type: functional
[7] = molecular target: T1, Ileal sodium/bile acid cotransporter; assay: Effect on fecal bile acids in cholesterol-fed hamster; control is at 6.2; type: functional, Feces
[8] = molecular target: T1, Ileal sodium/bile acid cotransporter; assay: Effect on serum total cholesterol in cholesterol-fed hamster; control is at 129; type: functional
[9] = molecular target: T1, Ileal sodium/bile acid cotransporter; assay: Effect on fecal bile acid in cholesterol-fed hamster; control is at 6.1; type: functional, Feces
[10] = molecular target: T1, Ileal sodium/bile acid cotransporter; assay: Effect on 24 hr fecal weight in cholesterol-fed hamster; control is at 1.7; type: functional, Feces
[11] = molecular target: T1, Ileal sodium/bile acid cotransporter; assay: Effect on serum total cholesterol in cholesterol-fed hamster; control is at 195; type: functional
[12] = molecular target: T1, Ileal sodium/bile acid cotransporter; assay: Effect on 24 hr fecal weight in cholesterol-fed hamster; control is at 3.5; type: functional, Feces
[13] = molecular target: T1, Ileal sodium/bile acid cotransporter; assay: Effect on fecal bile acid in cholesterol-fed hamster; control is at 8.7; type: functional, Feces

Compound | IC50 [1] [nM] | also measured
CCCCC1(CCCC)CS(=O)(=O)c2c(cccc2N(C)C)[C@@H](c2ccc(F)cc2)[C@H]1O | 180 | –
CCCCC1(CCCC)CS(=O)(=O)c2ccc([N+](C)(C)C)cc2[C@@H](c2ccccc2)[C@H]1O | 210 | –
C=CCCCCCCCCOc1ccc2c(c1)S(=O)(=O)C[C@@](CC)(CCCC)[C@H](O)[C@@H]2c1ccccc1 | 16000 | –
CCCC[C@]1(CC)CS(=O)(=O)c2ccc(NO)cc2[C@@H](c2ccccc2)[C@H]1O | 260 | –
CC1(C)CS(=O)(=O)c2ccc(N)cc2[C@@H](c2ccccc2)[C@H]1O | > 50000 | –
CCCC[C@]1(CC)CS(=O)(=O)c2ccc(-c3ccccc3)cc2[C@@H](c2cccc(OC)c2)[C@H]1O | 180 | –
CCCCC1(CCCC)CS(=O)(=O)c2ccc(Br)cc2[C@@H](c2ccccc2Br)[C@H]1O | 550 | –
CCCCCC1(CCCCC)CS(=O)(=O)c2ccc(C)cc2[C@@H](c2ccc(F)cc2)[C@H]1O | 318 | –
CCCCC1(CCCC)CS(=O)(=O)c2c(F)cccc2[C@@H](c2ccc(F)cc2)[C@H]1O | 180 | –
CCCC[C@]1(CC)CS(=O)(=O)c2ccc(N(C)C)cc2[C@@H](c2ccccc2)[C@H]1O | 5 | Total cholesterol [2]: 97 mg/dL; FBA [3]: 13.7 ((mmol/day)/100g); Fecal weight [4]: 2.1 g
CCCC[C@]1(CC)CS(=O)(=O)c2ccc(NS(C)(=O)=O)cc2[C@@H](c2ccccc2)[C@H]1O | 600 | –
CCCCC1(CCCC)CS(=O)(=O)c2cc(OC)ccc2[C@@H](c2ccccc2)[C@H]1O | 190 | –
CCCC[C@]1(CC)CS(=O)(=O)c2ccc(N(O)C(=O)OC(C)(C)C)cc2[C@@H](c2ccccc2)[C@H]1O | 2670 | –
CCCC[C@]1(CC)CS(=O)(=O)c2cc(OC)ccc2[C@@H](c2ccccc2)[C@H]1O | 120 | Fecal weight [5]: 2.4 g; Total cholesterol [6]: 126 mg/dL; FBA [7]: 11.9 ((mmol/day)/100g)
CCCC[C@]1(CC)CS(=O)(=O)c2ccc(NC(=O)OCc3ccccc3)cc2[C@@H](c2ccccc2)[C@H]1O | 400 | –
CCCC[C@]1(CC)CS(=O)(=O)c2ccc(N)cc2[C@@H](c2ccccc2)[C@H]1O | 68 | Total cholesterol [8]: 126 mg/dL; FBA [9]: 8.8 ((mmol/day)/100g); Fecal weight [10]: 1.6 g
CCCCCCNc1ccc2c(c1)[C@@H](c1ccccc1)[C@@H](O)[C@](CC)(CCCC)CS2(=O)=O | 1670 | –
CCCCCC(=O)Nc1ccc2c(c1)[C@@H](c1ccccc1)[C@@H](O)[C@](CC)(CCCC)CS2(=O)=O | 300 | –
CCCCC1(CCCC)CS(=O)(=O)c2cc(N(C)C)ccc2[C@@H](c2ccccc2)[C@H]1O | 120 | –
CCCCC1(CCCC)CS(=O)(=O)c2ccc(N(C)C)cc2[C@@H](c2ccc(OCCOCCOCC[N+](CC)(CC)CC)cc2)[C@H]1O.[Br-] | 3 | Total cholesterol [11]: 141 mg/dL; Fecal weight [12]: 3.9 g; FBA [13]: 16.2 ((mmol/day)/100g)
CCCC[C@]1(CC)CS(=O)(=O)c2ccccc2[C@H](c2ccccc2)[C@H]1O (racemic) | – | Inhibition [1]: 37%
CCCC[C@]1(CC)CS(=O)(=O)c2ccccc2[C@@H](c2ccccc2)[C@@H]1O (racemic) | 4800 | –
CCCC[C@]1(CC)CS(=O)(=O)c2ccccc2[C@@H](c2ccccc2)[C@H]1O (racemic) | 280 | –

Now from value to compound, other results behind:

IC50 [1] [nM] | Compound | also measured
7 | CCCCC1(CCCC)CS(=O)(=O)c2ccc(N(C)C)cc2[C@@H](c2ccc(OC)cc2)[C@H]1O | –
50 | CCCCC1(CCCC)CS(=O)(=O)c2ccc(OC)cc2[C@@H](c2ccc(F)cc2)[C@H]1O | –
10 | CCCCC1(CCCC)CS(=O)(=O)c2ccc(N(C)C)cc2[C@@H](c2ccc(F)cc2)[C@H]1O | –
19 | CCCC[C@]1(CC)CS(=O)(=O)c2ccc(SC)cc2[C@@H](c2ccc(F)cc2)[C@H]1O | –
13 | CCCCC1(CCCC)CS(=O)(=O)c2ccc(N(C)C)cc2[C@@H](c2ccccc2)[C@H]1O | –
70 | CCCC[C@]1(CC)CS(=O)(=O)c2ccc(Br)cc2[C@@H](c2cccc(OC)c2)[C@H]1O | –
90 | CCCC[C@]1(CC)CS(=O)(=O)c2ccc(NC(C)=O)cc2[C@@H](c2ccccc2)[C@H]1O | –
59 | CCCC[C@]1(CC)CS(=O)(=O)c2ccc(N3CCCC3)cc2[C@@H](c2ccc(F)cc2)[C@H]1O | –
21 | CCCC[C@]1(CC)CS(=O)(=O)c2ccc(C)cc2[C@@H](c2ccc(F)cc2)[C@H]1O | –
46 | CCCCC1(CCCC)CS(=O)(=O)c2ccc(C)cc2[C@@H](c2ccc(F)cc2)[C@H]1O | –
2 | CCCCC1(CCCC)CS(=O)(=O)c2c(OC)cc(N(C)C)cc2[C@@H](c2ccc(OC)cc2)[C@H]1O | –
55 | CCCC[C@]1(CC)CS(=O)(=O)c2ccc(OC)cc2[C@@H](c2ccccc2)[C@H]1O | –
